From article PMC2646117 (Cell host & microbe, 2008)
Like-named read-outs stand apart in the source and are kept apart here.

Tests used:
PbΔfabI = assay: Ex vivo drug susceptibility assay, P. berghei asexual blood stages; type: cell-based; conditions: Plasmodium berghei
PbfabI^Rec = assay: Ex vivo drug susceptibility assay, P. berghei asexual blood stages; type: cell-based; conditions: Plasmodium berghei
Method in brief: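 Ex vivo growth of P. berghei asexual blood-stage parasites exposed to the test compound was measured by [³H]-hypoxanthine assay. IC50 was calculated by linear regression. Each compound was tested in duplicate on at least two separate occasions.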

ANKA = assay: Ex vivo drug susceptibility assay, P. berghei asexual blood stages; type: cell-based; conditions: Plasmodium berghei
P. falciparum 3D7 = type: cell-based; conditions: Plasmodium falciparum, 3D7, read-out: mean IC50
P. falciparum Dd2 = type: cell-based; conditions: Plasmodium falciparum, DD2, read-out: mean IC50
[1] = test system: P. berghei (KBG-173 line); type: in vivo; conditions: for parasitemia on day 6 post-infection: three days twice-daily divided dose
PffabI(A217V)^Dd2 = assay: Drug susceptibility assay, transgenic line; type: cell-based, P. falciparum; conditions: Plasmodium falciparum
PffabI(WT)^Dd2 = assay: Drug susceptibility assay, transgenic line; type: cell-based, P. falciparum; conditions: Plasmodium falciparum
Dd2^attB = assay: Drug susceptibility assay, parental line; type: cell-based, P. falciparum; conditions: Plasmodium falciparum
PffabI(A217V)^3D7 = assay: Drug susceptibility assay, transgenic line; type: cell-based, P. falciparum; conditions: Plasmodium falciparum
PffabI(WT)^3D7 = assay: Drug susceptibility assay, transgenic line; type: cell-based, P. falciparum; conditions: Plasmodium falciparum
3D7^attB = assay: Drug susceptibility assay, parental line; type: cell-based, P. falciparum; conditions: Plasmodium falciparum
PfΔfabI^1 = assay: Drug susceptibility assay, pffabI knockout clone; type: cell-based, P. falciparum; conditions: Plasmodium falciparum, read-out: IC50 (mean ± SEM)
PfΔfabI^2 = assay: Drug susceptibility assay, pffabI knockout clone; type: cell-based, P. falciparum; conditions: Plasmodium falciparum, read-out: IC50 (mean ± SEM)
P. berghei = conditions: SC, 3 mg/kg/day, four days; ref Surolia and Surolia, 2001; cited from earlier work
recombinant PfFabI A217V = recombinant PfFabI A217V versus wild type; ref Kapoor et al., 2004; cited from earlier work

CCN(CC)CCCC(C)Nc1ccnc2cc(Cl)ccc12 (centres unmarked) [chloroquine]
IC50 (PbΔfabI): 11 ± 0.1 nM
IC50 (PbfabI^Rec): 13 ± 0.6 nM
IC50 (ANKA): 10.4 ± 0.3 nM

Oc1cc(Cl)ccc1Oc1ccc(Cl)cc1Cl [triclosan, 5-chloro-2-(2,4-dichlorophenoxy)phenol]
IC50 (P. falciparum 3D7): 1800 nM
parasitemia at doses above 128 mg/kg/day ([1]; PO or SC, doses higher than 128 mg/kg/day): failed to further suppress the parasitemias
survival times ([1]; PO, 64 mg/kg/day): slight extension in survival times
survival rate at day 31 ([1]; PO, 128 mg/kg/day): 30%
parasitemia on day 6 post-infection ([1]; PO, 128 mg/kg/day, placebo control 61%): 27%
survival rate at day 31 ([1]; PO, 256 mg/kg/day): 30%
mortality / overall survival (toxicity) ([1]; PO, 512 mg/kg/day): some early mortality and decreased overall survival rates
survival ([1]; SC route, 16 to 512 mg/kg/day): ≤ 50%
parasitemia on day 6 post-infection ([1]; SC, 128 mg/kg/day, placebo control 57%): 13%
IC50 (Dd2^attB; DD2, read-out: IC50 (mean±SEM)): 3100 ± 700 nM
IC90 (Dd2^attB; DD2, read-out: IC90 (mean±SEM)): 7200 ± 700 nM
IC90 (3D7^attB; 3D7, read-out: IC90 (mean±SEM)): 4800 ± 600 nM
IC50 (PfΔfabI^1): 2200 ± 200 nM
IC50 (PfΔfabI^2): 2400 ± 300 nM
IC50 (PbΔfabI; read-out: IC50 (means±SEM)): 1400 ± 100 nM
IC50 (PbfabI^Rec; read-out: IC50 (means±SEM)): 1500 ± 200 nM
IC50 (ANKA; read-out: IC50 (means±SEM)): 1200 ± 100 nM
suppression of P. berghei parasitemia (P. berghei): 75%
decrease in binding affinity conferred by A217V mutation (recombinant PfFabI A217V): 7,000 fold
